Measurements from different studies.
Protocols differ between the studies behind these lines.
Target: Casein kinase II subunit alpha' (CSNK2A2, Homo sapiens, UniProt P19784)

With `O=C(c1ccc(Nc2ncc(Cl)c(-c3cc4ccccc4s3)n2)cc1)N1CCC(N2CCCC2)CC1` the remaining binding was 0.1% (binding, competition with immobilised ligand; 1 µM).
`COc1cnc(Nc2cccc(S(N)(=O)=O)c2)nc1N1CCN(c2ccccc2)CC1` gave a remaining binding of 90% (binding, competition with immobilised ligand; 1 µM).
For `CN(c1nccc(-c2cnn3ncccc23)n1)C1CC1`, the remaining binding was 100% (binding; 1 µM).
The remaining binding of `Cn1cc(Cl)c2c(Oc3c(F)cc(Nc4cc(Cl)nc(N)n4)cc3F)ccnc21` is reported as 89% (cell-free assay, competition with immobilised ligand; 0.1 µM).
`O=C(NCC1CCOCC1)c1n[nH]cc1NC(=O)c1c(F)cccc1F` gave a remaining binding of 76% (binding, competition with immobilised ligand; 1 µM).
With `F[C@@H]1CCN(c2nccc(-c3cnn4ncccc34)n2)C1` the remaining binding was 100% (binding; 1 µM).
`FC(F)(F)Oc1cccc(-c2cnc3ccc(-c4ccncc4)nn23)c1` gave a remaining binding of 23% (cell-free assay, competition with immobilised ligand; 5 µM).
`O=C(NS(=O)(=O)c1ccc(NCC2CCOCC2)c([N+](=O)[O-])c1)c1ccc(N2CCN(Cc3ccc(C(F)(F)F)cc3-c3ccc(Cl)cc3)CC2)cc1Oc1cnc2[nH]ccc2c1` has a remaining binding of 100% (cell-free assay, competition with immobilised ligand; 1 µM).
`COc1ncc2cc3ccccc3nc2c1C#N` gave a remaining binding of 97% (cell-free assay, competition with immobilised ligand; 5 µM).
For `CC(C)(O)c1cncc(-c2nc3ccc(F)cc3n2C2CC2)c1`, the remaining binding was 100% (cell-free assay, competition with immobilised ligand; 1 µM).
For `N[C@@H]1CCN(c2nccc(-c3cnn4ncccc34)n2)C1`, the remaining binding was 100% (binding; 1 µM).
`CO[C@@H](C)c1c(Nc2ccc([C@@H](N(C)C(=O)C3CCS(=O)(=O)CC3)C(F)(F)F)cc2)cnc2cc(Cl)nn12` gave a remaining binding of 100% (cell-free assay, competition with immobilised ligand; 1 µM).
For `CN(C)c1ncc(F)c(-c2cnn3ncccc23)n1`, the remaining binding was 100% (binding; 1 µM).
For `CNC(=O)[C@@H]1CC[C@@H](n2c(-c3ccc4cnccc4c3)nc3ccc(C(=O)NCc4cccc(C(N)=O)c4)cc32)C1`, the remaining binding was 100% (binding, competition with immobilised ligand; 1 µM).
`O=C(NCCCN1CCOCC1)c1ccc(Nc2nccc(-c3cc4ccccc4s3)n2)cc1` gave a remaining binding of 19% (binding, competition with immobilised ligand; 1 µM).
`CN([C@@H]1CCc2c(CC(=O)O)c3cc(S(C)(=O)=O)ccc3n2C1)S(=O)(=O)c1ccc(F)cc1` gave a remaining binding of 100% (cell-free assay, competition with immobilised ligand; 1 µM).
For `Cc1cnc(Nc2ccc(C(=O)N3CCC(N4CCCC4)CC3)cc2)nc1-c1cc2ccccc2s1`, the remaining binding was 0% (binding, competition with immobilised ligand; 1 µM).
For `CC1=C(C#N)[C@@H](c2ccc3[nH]nc(C)c3c2)C(C#N)=C(c2ccc(Cl)cc2)N1`, the remaining binding was 100% (cell-free assay, competition with immobilised ligand; 1 µM).
`CN(C)c1nccc(-c2cnc3ncccn23)n1` has a remaining binding of 24% (binding; 1 µM).
`Cc1cc(C)c(-n2ccn3nc(-c4cccnc4)cc23)cc1NC(=O)c1cc(C#N)cc(S(F)(F)(F)(F)F)c1` has a remaining binding of 82.4% (cell-free assay, competition with immobilised ligand; 0.1 µM).
The remaining binding of `C[C@@H]1CCN(c2nccc(-c3cnn4ncccc34)n2)C1` is reported as 60% (binding; 1 µM).
`c1cncc(-c2cccc(Nc3nccc(NC4CCCCC4)n3)c2)c1` gave a remaining binding of 65% (binding, competition with immobilised ligand; 10 µM).
